In series [1] the test system is Cricetinae gen. sp. Briefly: Number of hamsters (male) with follicular cell dilation over the total number of tested at 4.56 g/kg of compound in iodinated form administered orally; 0/5. It is filed as functional, Cricetulus griseus.
Series [2] deals with Cricetinae gen. sp. Briefly: Number of hamsters (male) with follicular cell necrosis over the total number of tested at 4.56 g/kg of compound in iodinated form administered orally; 0/5. It is filed as functional, Cricetulus griseus.
Series [3] has as its system Cricetinae gen. sp. Briefly: Number of hamsters (male) with follicular cell mitotic figures above the control value, to that of total number of tested at 4.56 g/kg of compound in iodinated form administered orally; 0/5. It is filed as functional, Cricetulus griseus.
Series [4] is filed under the species Rattus norvegicus. The series is described as follows: Compound (4 uM) was evaluated for the half-life period in rats after incubation with microsomes for 60 min. It counts as functional. The conditions noted are these: Microsome. The procedure, abridged:
(§1)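 Liver microsomes from male Sprague-Dawley rat, male golden Syrian hamster or human, incubated with substrate at 4 µM. Duplicate incubates were sampled at 0, 15, 30 and 60 min, quenched with saturated zinc sulfate and extracted with propan-2-ol. Samples were analysed by isocratic reversed-phase C8 HPLC (65% i-PrOH/water, 0.1% TFA). Values were normalized to the 0 min control to derive half-life (n = 2).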

The species named for series [5] is Cricetulus griseus. Briefly: Percent of compound (40 uM) present in unmetabolized form in hamsters after incubation with microsomes for 60 min. It is filed as functional. The conditions noted are these: Microsome. The procedure, abridged:
(§2)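 Substrate at 40 µM was incubated 60 min with male Sprague-Dawley rat or male golden Syrian hamster liver microsomes, in duplicate, with sampling at 0, 15, 30 and 60 min. Aliquots were zinc sulfate-quenched, propan-2-ol-extracted and run on isocratic reversed-phase C8 HPLC. Intact drug is expressed relative to 0 min control values.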

The test system of series [6] is Cricetinae gen. sp. Briefly: Number of hamsters (female) with follicular cell mitotic figures above the control value, to that of total number of tested at 4.56 g/kg of compound in iodinated form administered orally; 3/3. It counts as functional, Cricetulus griseus.
Series [7] is filed under the species Rattus norvegicus. Briefly: Percent of compound (40 uM) present in unmetabolized form in rats after incubation with microsomes for 60 min. The following applies: Microsome. It counts as functional. The procedure, abridged:
as §2

Series [8] relates to Cricetinae gen. sp. The series is described as follows: Number of hamsters (male) with follicular cell mitotic figures above the control value, to that of total number of tested at 4.56 g/kg of compound in iodinated form administered orally; 3/3. It counts as functional, Cricetulus griseus.
The test system of series [9] is Cricetinae gen. sp. The series is described as follows: Number of hamsters (female) with follicular cell necrosis over the total number of tested at 4.56 g/kg of compound in iodinated form administered orally; 0/3. It counts as functional, Cricetulus griseus.
Series [10] deals with Cricetinae gen. sp. Briefly: Number of hamsters (male) with follicular cell dilation over the total number of tested at 4.56 g/kg of compound in iodinated form administered orally; 3/3. It counts as functional, Cricetulus griseus.
Series [11] is filed under the species Cricetulus griseus. Briefly: Compound (4 uM) was evaluated for the half-life period in hamster after incubation with microsomes for 60 min. It is filed as functional. The conditions noted are these: Microsome. The procedure, abridged: as §1
Series [12] concerns Mus musculus. The series is described as follows: Toxicity in mice evaluated, after a single dose of compound containing 2.28 g/kg of iodinated form administered as 20 ml/kg solution; NT=No toxicity. It counts as organism-based. The following applies: in vivo, 2280 mg/kg. The procedure, abridged: (§3)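 Mice, 3 per dose group, received a single oral dose of the test agent as a mineral oil-in-water emulsion. Doses were 10, 20 or 40 mL/kg, about 1-, 2- and 4-fold the anticipated human dose of 114 mg I/mL. Emulsion vehicle alone at 40 mL/kg was the control. Clinical signs and mortality were checked several times on the dosing day, then daily for 7 days. Body weight was taken at 24 h and 1 week, and survivors were necropsied on day 7. Read-out was deaths over animals dosed.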

In series [13] the test system is Cricetinae gen. sp. The series is described as follows: Number of hamsters (male) with follicular cell necrosis over the total number of tested at 4.56 g/kg of compound in iodinated form administered orally; 3/3. It counts as functional, Cricetulus griseus.
The test system of series [14] is Cricetinae gen. sp. Briefly: Number of hamsters (female) with follicular cell dilation over the total number of tested at 4.56 g/kg of compound in iodinated form administered orally; 3/3. It is filed as functional, Cricetulus griseus.
Series [15] relates to Mus musculus. The series is described as follows: Mortality observed in mouse tested for murine toxicity after a single dose of compound (7.00 g/kg) containing iodinated form (4.56 g/kg) of it, administered as 40 mL/kg solution; 0/3. It is filed as functional. The procedure, abridged:
as §3

The species named for another series is Homo sapiens. The series is described as follows: Compound (4 uM) was evaluated for the half-life period in humans after incubation with microsomes for 60 min. The conditions noted are these: Microsome.
Series [16] has as its system Mus musculus. Briefly: Toxicity in mice evaluated, after a single dose of compound containing 1.14 g/kg of iodinated form administered as 10 mL/kg solution; NT=No toxicity. It counts as organism-based. The following applies: in vivo, 1140 mg/kg. The method in brief:
as §3

Series [17] deals with Cricetinae gen. sp. Briefly: Number of hamsters (male) with follicular cell mitotic figures above the control value, to that of total number of tested at 4.56 g/kg of compound in iodinated form administered orally; 1/3. It is filed as functional, Cricetulus griseus.
Series [18] relates to Cricetinae gen. sp. Briefly: Number of hamsters (female) with follicular cell necrosis over the total number of tested at 4.56 g/kg of compound in iodinated form administered orally; 1/6. It counts as functional, Cricetulus griseus.
The test system of series [19] is Cricetinae gen. sp. The series is described as follows: Number of hamsters (male) with follicular cell dilation over the total number of tested at 4.56 g/kg of compound in iodinated form administered orally; 1/3. It is filed as functional, Cricetulus griseus.
Series [20] deals with Cricetinae gen. sp. The series is described as follows: Number of hamsters (male) with follicular cell necrosis over the total number of tested at 4.56 g/kg of compound in iodinated form administered orally; 0/3. It counts as functional, Cricetulus griseus.
Series [21] relates to Mus musculus. Briefly: Mortality observed in mouse tested for murine toxicity after a single dose of compound (8.49 g/kg) containing iodinated form (4.56 g/kg) of it, administered as 40 mL/kg solution; 0/3. It counts as functional. The procedure, abridged:
as §3

Series [22] deals with Cricetinae gen. sp. Briefly: Number of hamsters (female) with follicular cell mitotic figures above the control value, to that of total number of tested at 4.56 g/kg of compound in iodinated form administered orally; 1/3. It is filed as functional, Cricetulus griseus.
Series [23] has as its system Cricetinae gen. sp. Briefly: Number of hamsters (female) with follicular cell dilation over the total number of tested at 4.56 g/kg of compound in iodinated form administered orally; 1/3. It is filed as functional, Cricetulus griseus.
Series [24] concerns Mus musculus. The series is described as follows: Mortality observed in mouse tested for murine toxicity after a single dose of compound (2.80 g/kg) containing iodinated form (0.853 g/kg) of it, administered as 10 mL/kg solution; 1/3. It counts as functional.
For series [25], the system named is Mus musculus. The series is described as follows: Mortality observed in mouse tested for murine toxicity after a single dose of compound (5.34 g/kg) containing iodinated form (1.63 g/kg) of it, administered as 10 mL/kg solution; 3/3. It counts as functional.
The subject of series [26] is Mus musculus. The series is described as follows: Mortality observed in mouse tested for murine toxicity after a single dose of compound (12.5 g/kg) containing iodinated form (3.81 g/kg) of it, administered as 10 mL/kg solution; 3/3. It is filed as functional.
Series [27] deals with Mus musculus. The series is described as follows: Mortality observed in mouse tested for murine toxicity, 7 days after a single dose of compound containing 6.53 g/kg of iodinated form, administered as 40 mL/kg solution. It counts as functional. The method in brief: as §3
Series [28] deals with Mus musculus. The series is described as follows: Mortality observed in mouse tested for murine toxicity, 7 days after a single dose of compound containing 3.27g/kg of iodinated form, administered as 20 ml/kg solution. It counts as functional. The procedure, abridged: as §3
In series [29] the test system is Mus musculus. Briefly: Mortality observed in mouse tested for murine toxicity after a single dose of compound (6.26 g/kg) containing iodinated form (1.91 g/kg) of it, administered as 10 mL/kg solution; 1/3. It counts as functional.

As for `CC(C)CCCCCc1c(I)c(CCCCCC(C)C)c(I)c(CCCCCC(C)C)c1I`, the Dilation in the series with Cricetinae gen. sp. [1] worked out at 0. In the series on Cricetinae gen. sp. [2], this compound yielded a Necrosis of 0. For the same compound, in the series with Cricetinae gen. sp. [3], the Mitotic figures is on record as 0.

Take `CCCCCCC(C)Oc1c(I)cc(I)cc1I` (configuration not stated): the T1/2 in the series listed under Rattus norvegicus [4] stood at 36 min; in the series listed under Cricetulus griseus [11] it was 15 min; in the series listed under Homo sapiens, 132 min. Moreover, the Intact in the series listed under Cricetulus griseus [5] and in the series listed under Rattus norvegicus [7] was 73% throughout. Also, the Mitotic figures in the series on Cricetinae gen. sp. [6] and in the series on Cricetinae gen. sp. [8] was 3 each time. The Necrosis in the series with Cricetinae gen. sp. [9] was determined as 0; in the series on Cricetinae gen. sp. [13], 2. For the same compound, the Dilation in the series with Cricetinae gen. sp. [10] and in the series on Cricetinae gen. sp. [14] was 3 each time. Moreover, the Toxicity result in the series on Mus musculus [12] and in the series on Mus musculus [16] was “Not toxic” in each case. Besides, the Mortality in the series with Mus musculus [15] was 0 number of descendants/number of tested.

For the compound `CCCCCCc1c(I)c(CCCCCC)c(I)c(CCCCCC)c1I`, the Mitotic figures was 1 with Cricetinae gen. sp. [17] and 0 in the series with Cricetinae gen. sp. [22]. For the same compound, the Necrosis with Cricetinae gen. sp. [18] and in the series with Cricetinae gen. sp. [20] was 0 throughout. Further, the figures for the Dilation with Cricetinae gen. sp. [19] and in the series with Cricetinae gen. sp. [23] were 1 and 0, respectively. The Toxicity result with Mus musculus [12] and with Mus musculus [16] was “Not toxic” throughout. Further, the Mortality in the series on Mus musculus [21] is reported as 0 number of descendants/number of tested.

`CCOC(=O)CCCCCCCCC(C)c1ccc(I)cc1` (configuration not stated) [IOPHENDYLATE]: the Mortality was 1 number of descendants/number of tested in the series with Mus musculus [24]; 3 number of descendants/number of tested with Mus musculus [25]; 3 number of descendants/number of tested in the series with Mus musculus [26]; 100% with Mus musculus [27]; 100% with Mus musculus [28]; 1 number of descendants/number of tested in the series with Mus musculus [29].

The values are drawn from ChEMBL document CHEMBL1133021, “1,3,5-Trialkyl-2,4,6-triiodobenzenes: novel X-ray contrast agents for gastrointestinal imaging” (J Med Chem, 2000).
